In ChEMBL document CHEMBL5696442, “Discovery of type II inhibitors of TGFβ-activated kinase 1 (TAK1) and mitogen-activated protein kinase kinase kinase kinase 2 (MAP4K2)” (J Med Chem, 2015) one finds % of control, inhibition and residual activity data, which are given here for three molecules.

As usually defined, the inhibition is the change of the read-out against control, counted positive when it falls. A word on the residual activity: it is the share of the control activity or signal that is left under treatment. Read a low residual activity as a large loss of activity.

Activity calls are given as the source filed them. The calls are words filed in the database; no cut-off is given here.

Test [1] deals with Tyrosine-protein kinase ABL2 (Homo sapiens, UniProt P42684). The test is described as follows: Inhibition of ABL2 (unknown origin) at 1 uM by Ambit Kinomescan binding assay relative to control; values are per cent of control.
The target of test [2] is Serine/threonine-protein kinase SIK3 (Homo sapiens) (UniProt Q9Y2K2). The test is described as follows: Inhibition of QSK (unknown origin) at 1 uM by Ambit Kinomescan binding assay relative to control.
Test [3] has as its target Ribosomal protein S6 kinase alpha-2 (Homo sapiens) (UniProt Q15349). The test is described as follows: Inhibition of C-terminal RSK3 kinase domain 2 (unknown origin) at 1 uM by Ambit Kinomescan binding assay relative to control. Summed up: (§1)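 In vitro ATP-site competition binding assay against a panel of over 420 kinases (KinomeScan), with compound tested at 10 or 1 μM.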

In test [4] the target is Receptor tyrosine-protein kinase erbB-2 (Homo sapiens) (UniProt P04626). The test can be described thus: Inhibition of ERBB2 (unknown origin) at 1 uM by Ambit Kinomescan binding assay relative to control.
For test [5], the target named is Fibroblast growth factor receptor 4 (Homo sapiens) (UniProt P22455). The test can be described thus: Inhibition of FGFR4 (unknown origin) at 1 uM by Ambit Kinomescan binding assay relative to control; values are per cent of control.
Test [6] concerns the target LIM domain kinase 1 (Homo sapiens) (UniProt P53667). The test can be described thus: Inhibition of LIMK1 (unknown origin) at 1 uM by Ambit Kinomescan binding assay relative to control; values are per cent of control.
Test [7] deals with Ribosomal protein S6 kinase alpha-1 (Homo sapiens) (UniProt Q15418). The test is described as follows: Inhibition of C-terminal RSK1 kinase domain 2 (unknown origin) at 1 uM by Ambit Kinomescan binding assay relative to control. The method, boiled down:
as §1

Test [8] deals with Cyclin-dependent kinase-like 5 (Homo sapiens) (UniProt O76039). The test can be described thus: Inhibition of CDKL5 (unknown origin) at 1 uM by Ambit Kinomescan binding assay relative to control; values are per cent of control.
The test system of test [9] is Epidermal growth factor receptor (Homo sapiens), P00533 [L858R,T790M]. The test is described as follows: Inhibition of EGFR L858R/T790M mutant (unknown origin) at 1 uM by Ambit Kinomescan binding assay relative to control.
The target in test [10] is Fibroblast growth factor receptor 1 (Homo sapiens) (UniProt P11362). The test is described as follows: Inhibition of FGFR1 (unknown origin) at 1 uM by Ambit Kinomescan binding assay relative to control; values are per cent of control.
For test [11], the target named is Rhodopsin kinase GRK1 (Homo sapiens) (UniProt Q15835). The test is described as follows: Inhibition of GRK1 (unknown origin) at 1 uM by Ambit Kinomescan binding assay relative to control; values are per cent of control.
Test [12] concerns the target Dual specificity mitogen-activated protein kinase kinase 1 (Homo sapiens) (UniProt Q02750). The test can be described thus: Inhibition of MAP2K1 Lys2 labeling site harbouring IMHRDVKPSNILVNSR in human A-375 cells at 5 uM by KiNativ Profiling analysis relative to control. In kind it is cell-based.
The target in test [13] is Serine/threonine-protein kinase 4 (Homo sapiens) (UniProt Q13043). The test is described as follows: Inhibition of MST1 Lys2 labeling site harbouring DIKAGNILLNTEGHAK in human A-375 cells at 0.5 uM by KiNativ Profiling analysis relative to control.
Test [14] concerns the target Mitogen-activated protein kinase kinase kinase 1 (Homo sapiens) (UniProt Q13233). The test can be described thus: Inhibition of MAP3K1 Lys2 labeling site in human A-375 cells at 5 uM by KiNativ Profiling analysis relative to control. In kind it is cell-based.
The target of test [15] is Serine/threonine-protein kinase 38-like (Homo sapiens) (UniProt Q9Y2H1). The test is described as follows: Inhibition of NDR2 ACT labeling site in human A-375 cells at 0.5 uM by KiNativ Profiling analysis relative to control. Format: cell-based.
The nature of test [16]: Inhibition of TLK1/2 K2 labeling site in human Huh-7 cells at 1 uM by KiNativ Profiling analysis relative to control. To be noted: condition cancer.
The target of test [17] is Activin receptor type-2B (Homo sapiens) (UniProt Q13705). The test can be described thus: Inhibition of ACVR2B (unknown origin) at 10 uM by Ambit Kinomescan binding assay.
Test [18] addresses Serine/threonine-protein kinase N1 (Homo sapiens) (UniProt Q16512). The test can be described thus: Inhibition of PKN1 (unknown origin) at 10 uM by Ambit Kinomescan binding assay.
Test [19] concerns the target Serine/threonine-protein kinase PLK1 (Homo sapiens) (UniProt P53350). The test can be described thus: Inhibition of PLK1 Lys2 labeling site harbouring DLKLGNLFLNEDLEVK in human Huh-7 cell lysate at 1 uM by KiNativ Profiling analysis relative to control. Format: subcellular.
Test [20] deals with Cyclin-dependent kinase 17 (Homo sapiens) (UniProt Q00537). The test can be described thus: Inhibition of PCTAIRE2 PCTAIRE3 Lys1 labeling site in human Huh-7 cell lysate at 1 uM by KiNativ Profiling analysis relative to control. In kind it is subcellular.
The target in test [21] is Serine/threonine-protein kinase 4 (Homo sapiens) (UniProt Q13043). The test is described as follows: Inhibition of MST1 Lys1 labeling site harbouring ETGQIVAIKQVPVESDLQEIIK in human Huh-7 cells at 1 uM by KiNativ Profiling analysis relative to control.
Test [22] is described as follows: Inhibition of p70S6K ATP Loop labeling site in human Huh-7 cells at 1 uM by KiNativ Profiling analysis relative to control. To be noted: condition cancer.

Chain of Serine/threonine-protein kinase 4 (Homo sapiens) (Q13043 whole entry, looked up): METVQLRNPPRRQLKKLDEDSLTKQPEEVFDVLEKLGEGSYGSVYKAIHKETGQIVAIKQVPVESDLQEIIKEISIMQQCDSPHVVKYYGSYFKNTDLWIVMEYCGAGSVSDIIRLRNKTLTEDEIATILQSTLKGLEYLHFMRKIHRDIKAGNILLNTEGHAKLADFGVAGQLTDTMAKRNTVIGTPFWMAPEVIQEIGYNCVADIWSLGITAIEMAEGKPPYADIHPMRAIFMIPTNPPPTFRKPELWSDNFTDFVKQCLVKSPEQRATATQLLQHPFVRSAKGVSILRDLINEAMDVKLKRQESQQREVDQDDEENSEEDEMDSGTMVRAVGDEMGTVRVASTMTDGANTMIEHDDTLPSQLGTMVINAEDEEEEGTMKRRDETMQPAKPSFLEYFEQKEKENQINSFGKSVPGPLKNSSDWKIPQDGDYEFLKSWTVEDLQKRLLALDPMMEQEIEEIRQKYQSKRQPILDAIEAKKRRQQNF
Chain of Tyrosine-protein kinase ABL2 (P42684 whole entry): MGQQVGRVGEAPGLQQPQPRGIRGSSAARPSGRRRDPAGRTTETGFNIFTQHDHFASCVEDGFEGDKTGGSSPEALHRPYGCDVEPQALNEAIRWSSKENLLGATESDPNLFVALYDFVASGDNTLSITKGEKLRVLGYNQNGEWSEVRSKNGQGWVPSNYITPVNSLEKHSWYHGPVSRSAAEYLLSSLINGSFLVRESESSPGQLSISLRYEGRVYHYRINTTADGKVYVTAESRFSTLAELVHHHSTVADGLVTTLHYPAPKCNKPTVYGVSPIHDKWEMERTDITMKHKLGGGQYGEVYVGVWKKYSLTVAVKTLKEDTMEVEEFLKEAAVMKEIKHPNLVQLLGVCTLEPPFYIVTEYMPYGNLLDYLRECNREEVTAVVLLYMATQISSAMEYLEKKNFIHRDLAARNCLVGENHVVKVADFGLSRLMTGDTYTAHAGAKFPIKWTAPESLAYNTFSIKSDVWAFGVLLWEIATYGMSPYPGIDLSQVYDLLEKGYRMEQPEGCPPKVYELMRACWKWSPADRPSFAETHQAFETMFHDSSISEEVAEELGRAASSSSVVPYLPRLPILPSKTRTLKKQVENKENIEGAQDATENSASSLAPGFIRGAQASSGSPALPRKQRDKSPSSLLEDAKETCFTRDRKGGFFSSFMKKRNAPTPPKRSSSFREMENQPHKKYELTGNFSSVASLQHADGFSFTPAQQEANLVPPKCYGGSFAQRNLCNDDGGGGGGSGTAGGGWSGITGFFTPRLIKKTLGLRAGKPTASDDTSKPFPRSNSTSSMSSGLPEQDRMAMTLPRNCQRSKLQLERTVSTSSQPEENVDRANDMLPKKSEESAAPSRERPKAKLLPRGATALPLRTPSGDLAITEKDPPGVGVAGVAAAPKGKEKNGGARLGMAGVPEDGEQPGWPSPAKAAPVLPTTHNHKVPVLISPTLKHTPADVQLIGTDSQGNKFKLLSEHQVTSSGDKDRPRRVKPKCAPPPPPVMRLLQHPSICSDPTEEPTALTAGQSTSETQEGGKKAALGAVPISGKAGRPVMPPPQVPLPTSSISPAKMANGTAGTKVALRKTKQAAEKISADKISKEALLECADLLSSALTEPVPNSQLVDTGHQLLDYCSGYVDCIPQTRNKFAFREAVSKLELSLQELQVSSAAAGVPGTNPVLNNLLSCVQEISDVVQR
Chain of Serine/threonine-protein kinase 38-like (Homo sapiens) (Q9Y2H1 2-464 limits assumed): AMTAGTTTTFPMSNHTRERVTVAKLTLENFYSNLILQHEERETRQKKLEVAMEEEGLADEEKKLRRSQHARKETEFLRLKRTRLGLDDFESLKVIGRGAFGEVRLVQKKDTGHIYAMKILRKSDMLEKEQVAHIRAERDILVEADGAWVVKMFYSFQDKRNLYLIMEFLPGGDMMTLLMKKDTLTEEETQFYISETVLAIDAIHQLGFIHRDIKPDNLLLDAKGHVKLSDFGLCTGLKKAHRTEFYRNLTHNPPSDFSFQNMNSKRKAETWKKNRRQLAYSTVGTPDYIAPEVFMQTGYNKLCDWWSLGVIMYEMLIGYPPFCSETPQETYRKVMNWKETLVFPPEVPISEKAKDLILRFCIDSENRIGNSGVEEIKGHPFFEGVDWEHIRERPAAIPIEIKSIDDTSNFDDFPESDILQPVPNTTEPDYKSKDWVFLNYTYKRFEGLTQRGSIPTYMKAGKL
Chain of LIM domain kinase 1 (Homo sapiens) (P53667 whole entry, looked up, the tested form may be a part): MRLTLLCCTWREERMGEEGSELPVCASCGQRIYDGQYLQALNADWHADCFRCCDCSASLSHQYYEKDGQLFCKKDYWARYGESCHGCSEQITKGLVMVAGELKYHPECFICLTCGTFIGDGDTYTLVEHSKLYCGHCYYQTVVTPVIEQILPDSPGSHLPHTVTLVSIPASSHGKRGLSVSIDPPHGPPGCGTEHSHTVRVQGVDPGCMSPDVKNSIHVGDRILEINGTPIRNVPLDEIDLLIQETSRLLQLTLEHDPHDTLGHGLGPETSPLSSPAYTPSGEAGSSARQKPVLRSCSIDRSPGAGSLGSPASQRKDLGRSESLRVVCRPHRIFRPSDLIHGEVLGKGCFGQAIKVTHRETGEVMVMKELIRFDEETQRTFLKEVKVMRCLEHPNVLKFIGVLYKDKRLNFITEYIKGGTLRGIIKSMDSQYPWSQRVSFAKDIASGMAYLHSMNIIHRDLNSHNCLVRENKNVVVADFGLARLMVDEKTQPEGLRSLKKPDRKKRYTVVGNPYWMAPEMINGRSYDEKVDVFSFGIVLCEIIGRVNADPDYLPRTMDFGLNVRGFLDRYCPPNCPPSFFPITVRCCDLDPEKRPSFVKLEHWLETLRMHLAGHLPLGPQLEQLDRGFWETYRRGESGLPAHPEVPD
Chain of Serine/threonine-protein kinase N1 (Homo sapiens) (Q16512 2-942 limits assumed): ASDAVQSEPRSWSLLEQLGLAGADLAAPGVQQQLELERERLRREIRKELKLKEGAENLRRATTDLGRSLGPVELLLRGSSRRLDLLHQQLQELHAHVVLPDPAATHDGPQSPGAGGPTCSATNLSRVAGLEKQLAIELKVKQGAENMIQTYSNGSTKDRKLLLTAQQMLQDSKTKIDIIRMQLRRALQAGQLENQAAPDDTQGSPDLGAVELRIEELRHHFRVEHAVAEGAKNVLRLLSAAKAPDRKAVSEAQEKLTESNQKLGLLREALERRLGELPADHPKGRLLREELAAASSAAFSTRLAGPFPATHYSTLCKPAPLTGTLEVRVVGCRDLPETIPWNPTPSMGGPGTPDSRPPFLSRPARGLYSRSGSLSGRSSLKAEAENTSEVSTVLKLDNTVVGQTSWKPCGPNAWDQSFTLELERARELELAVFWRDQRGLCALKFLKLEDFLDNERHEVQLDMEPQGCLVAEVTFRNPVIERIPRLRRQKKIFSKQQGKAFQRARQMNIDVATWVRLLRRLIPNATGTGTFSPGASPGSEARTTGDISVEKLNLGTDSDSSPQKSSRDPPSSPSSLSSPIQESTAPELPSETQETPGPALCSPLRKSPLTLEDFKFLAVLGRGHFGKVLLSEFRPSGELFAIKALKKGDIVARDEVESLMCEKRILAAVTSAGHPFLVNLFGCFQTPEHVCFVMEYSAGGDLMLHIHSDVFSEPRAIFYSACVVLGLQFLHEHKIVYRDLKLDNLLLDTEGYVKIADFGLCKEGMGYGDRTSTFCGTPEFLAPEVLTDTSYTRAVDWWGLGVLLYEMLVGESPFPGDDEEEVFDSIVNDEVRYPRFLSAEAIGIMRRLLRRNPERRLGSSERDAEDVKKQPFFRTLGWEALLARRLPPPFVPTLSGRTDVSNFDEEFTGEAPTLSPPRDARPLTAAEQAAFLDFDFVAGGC
Chain of Serine/threonine-protein kinase PLK1 (Homo sapiens) (P53350 whole entry): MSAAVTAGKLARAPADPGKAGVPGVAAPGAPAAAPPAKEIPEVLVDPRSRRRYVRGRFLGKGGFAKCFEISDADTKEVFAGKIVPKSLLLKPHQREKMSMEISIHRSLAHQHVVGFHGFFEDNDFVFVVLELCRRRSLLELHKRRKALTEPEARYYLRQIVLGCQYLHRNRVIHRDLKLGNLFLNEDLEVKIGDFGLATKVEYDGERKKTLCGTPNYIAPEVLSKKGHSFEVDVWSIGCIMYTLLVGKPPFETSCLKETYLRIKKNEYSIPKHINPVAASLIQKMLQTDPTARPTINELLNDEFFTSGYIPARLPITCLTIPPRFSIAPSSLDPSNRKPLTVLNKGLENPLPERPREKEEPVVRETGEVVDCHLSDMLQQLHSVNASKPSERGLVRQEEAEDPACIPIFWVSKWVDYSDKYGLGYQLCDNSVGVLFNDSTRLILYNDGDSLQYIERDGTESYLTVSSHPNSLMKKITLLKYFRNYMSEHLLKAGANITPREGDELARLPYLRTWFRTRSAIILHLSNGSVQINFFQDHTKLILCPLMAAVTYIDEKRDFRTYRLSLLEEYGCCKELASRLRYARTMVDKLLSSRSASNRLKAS
Chain of Dual specificity mitogen-activated protein kinase kinase 1 (Homo sapiens) (Q02750 whole entry): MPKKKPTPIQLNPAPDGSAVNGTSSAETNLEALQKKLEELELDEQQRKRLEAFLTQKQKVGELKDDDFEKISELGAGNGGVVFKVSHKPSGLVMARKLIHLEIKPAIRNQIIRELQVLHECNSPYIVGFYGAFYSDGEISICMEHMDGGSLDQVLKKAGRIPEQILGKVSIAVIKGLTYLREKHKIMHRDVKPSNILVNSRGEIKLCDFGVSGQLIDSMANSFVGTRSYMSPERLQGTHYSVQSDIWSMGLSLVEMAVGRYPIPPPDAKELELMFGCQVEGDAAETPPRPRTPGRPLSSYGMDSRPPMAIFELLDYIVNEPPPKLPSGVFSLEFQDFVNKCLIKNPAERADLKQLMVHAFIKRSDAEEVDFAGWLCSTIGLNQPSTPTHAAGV

As for `CCN1CCN(Cc2ccc(NC(=O)c3ccc(C)c(/C=C/c4cnc5[nH]ccc5c4OC)c3)cc2C(F)(F)F)CC1`, the % of control stood at 0.7% in test [1] and 2.8% in test [10]. Besides, the inhibition in test [2] was found to be 100%; in test [3], 67%; in [4], 19%; in test [7] it was 50%; in test [9], 100%; in [12], 34.7%. The inhibition in test [13] was -9.8%. Besides, the residual activity in test [5] stood at 8.1%; in test [6], 25%; in [8] it was 100%; in test [11], 100%.
For `CCN1CCN(Cc2ccc(NC(=O)c3ccc(C)c(Oc4ccnc5[nH]ccc45)c3)cc2C(F)(F)F)CC1`, the inhibition in test [14] was 83.9%; in test [15], -4.5%. Besides, in [16], the inhibition at 1 µM is -1.1%. Also, the inhibition result in test [17] and in [18] was “inactive” in each case.
In the case of `CNc1cc(Oc2cc(C(=O)Nc3cc(N4CCN(C)CC4)cc(C(F)(F)F)c3)ccc2C)ncn1`, the inhibition in test [19] was -8.3%; in test [20] it was -9.5%; in [21] it was 8.9%. Moreover, the inhibition at 1 µM in test [22] is -44.2%.
